Assay results: ChEMBL document CHEMBL4689842, “EUbOPEN Chemogenomics Library wave 1” (2021)

Test system: Fibroblast
Assay: Multiplex assay against human fibroblast
Assay type: toxicity, cell-based
Summary of the method: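 Compound was added to live cells that had been stained at seeding with Hoechst33342, BioTracker Green Microtubule Cytoskeleton Dye, MitoTracker Red and Annexin V Alexa Fluor 680, and imaging followed on a CQ1 microscope at 37°C and 5% CO2. CellPathfinder machine-learning gating divided cells into Hoechst high-intensity objects or normal cells, normal cells into healthy, pyknosed or fragmented nuclei, and pyknosed cells into mitotic or apoptotic. Tubulin, mitochondrial-mass and membrane-permeability phenotypes are per cents of healthy-nucleus cells.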

[1] = 12 h, 1 µM, compound concentration 1 uM, replicate 1
[2] = 12 h, 1 µM, compound concentration 1 uM, replicate 2
[3] = 12 h, 10 µM, compound concentration 10 uM, replicate 1
[4] = 12 h, 10 µM, compound concentration 10 uM, replicate 2
[5] = 24 h, 1 µM, compound concentration 1 uM, replicate 1
[6] = 24 h, 1 µM, compound concentration 1 uM, replicate 2
[7] = 24 h, 10 µM, compound concentration 10 uM, replicate 1
[8] = 24 h, 10 µM, compound concentration 10 uM, replicate 2
[9] = 48 h, 1 µM, compound concentration 1 uM, replicate 1
[10] = 48 h, 1 µM, compound concentration 1 uM, replicate 2
[11] = 48 h, 10 µM, compound concentration 10 uM, replicate 1
[12] = 48 h, 10 µM, compound concentration 10 uM, replicate 2

`Cc1ccccc1C(c1ccccc1C)N1C2CCC1CC(O)(c1ccccc1)C2` (centres undefined) was tested, and the “Population Apoptotic (%)” value [1] was 68%, the “Population Fragmented Nuclei (%)” value [1] was 14% and the “Population Healthy Nuclei (%)” value [1] was 40%. For the same molecule, the “Population Mitotic Cells (%)” value [1] was 31%, the “Population Normal (%)” value [1] was 84% and the “Population Pyknosed Nuclei (%)” value [1] was 44%. For the same molecule, the “Total Cell Count” value [1] was 127, the “Population Apoptotic (%)” value [2] was 50% and the “Population Fragmented Nuclei (%)” value [2] was 9%. The “Population Healthy Nuclei (%)” value [2] was 81%, the “Population Hoechst High Intensity Objects (%)” value [2] was 9% and the “Population Mitotic Cells (%)” value [2] was 50%. The “Population Normal (%)” value [2] was 90%, the “Population Pyknosed Nuclei (%)” value [2] was 9% and the “Total Cell Count” value [2] was 80. The “Population Apoptotic (%)” value [3] was 63%, the “Population Fragmented Nuclei (%)” value [3] was 23% and the “Population Healthy Nuclei (%)” value [3] was 44%. For the same molecule, the “Population Mitotic Cells (%)” value [3] was 36%, the “Population Normal (%)” value [3] was 85% and the “Population Pyknosed Nuclei (%)” value [3] was 32%. The “Total Cell Count” value [3] was 161, the “Population Apoptotic (%)” value [4] was 40% and the “Population Healthy Nuclei (%)” value [4] was 81%. For the same molecule, the “Population Mitotic Cells (%)” value [4] was 60%, the “Population Normal (%)” value [4] was 86% and the “Total Cell Count” value [4] was 71. For the same molecule, the “Population Apoptotic (%)” value [5] was 62%, the “Population Healthy Nuclei (%)” value [5] was 55% and the “Population Hoechst High Intensity Objects (%)” value [5] was 20%. For the same molecule, the “Population Mitotic Cells (%)” value [5] was 37%, the “Population Normal (%)” value [5] was 79% and the “Population Pyknosed Nuclei (%)” value [5] was 28%. For the same molecule, the “Total Cell Count” value [5] was 107, the “Population Fragmented Nuclei (%)” value [6] was 9% and the “Population Healthy Nuclei (%)” value [6] was 77%. The “Population Hoechst High Intensity Objects (%)” value [6] was 4%, the “Population Mitotic Cells (%)” value [6] was 80% and the “Population Normal (%)” value [6] was 95%. The “Total Cell Count” value [6] was 89, the “Population Apoptotic (%)” value [7] was 47% and the “Population Fragmented Nuclei (%)” value [7] was 23%. The “Population Healthy Nuclei (%)” value [7] was 47%, the “Population Hoechst High Intensity Objects (%)” value [7] was 8% and the “Population Mitotic Cells (%)” value [7] was 52%. For the same molecule, the “Population Normal (%)” value [7] was 91%, the “Population Pyknosed Nuclei (%)” value [7] was 28% and the “Total Cell Count” value [7] was 159. For the same molecule, the “Population Apoptotic (%)” value [8] was 50%, the “Population Fragmented Nuclei (%)” value [8] was 20% and the “Population Healthy Nuclei (%)” value [8] was 65%. The “Population Mitotic Cells (%)” value [8] was 50%, the “Population Normal (%)” value [8] was 93% and the “Total Cell Count” value [8] was 85. For the same molecule, the “Population Apoptotic (%)” value [9] was 61%, the “Population Fragmented Nuclei (%)” value [9] was 30% and the “Population Healthy Nuclei (%)” value [9] was 51%. The “Population Hoechst High Intensity Objects (%)” value [9] was 16%, the “Population Mitotic Cells (%)” value [9] was 38% and the “Population Normal (%)” value [9] was 83%. For the same molecule, the “Total Cell Count” value [9] was 121, the “Population Apoptotic (%)” value [10] was 0% and the “Population Fragmented Nuclei (%)” value [10] was 60%. The “Population Healthy Nuclei (%)” value [10] was 40%, the “Population Hoechst High Intensity Objects (%)” value [10] was 0% and the “Population Mitotic Cells (%)” value [10] was 0%. For the same molecule, the “Population Normal (%)” value [10] was 100%, the “Population Pyknosed Nuclei (%)” value [10] was 0% and the “Total Cell Count” value [10] was 5. The “Population Apoptotic (%)” value [11] was 40%, the “Population Fragmented Nuclei (%)” value [11] was 30% and the “Population Healthy Nuclei (%)” value [11] was 59%. The “Population Mitotic Cells (%)” value [11] was 60%, the “Population Normal (%)” value [11] was 92% and the “Population Pyknosed Nuclei (%)” value [11] was 9%. For the same molecule, the “Total Cell Count” value [11] was 170, the “Population Apoptotic (%)” value [12] was 100% and the “Population Fragmented Nuclei (%)” value [12] was 35%. The “Population Healthy Nuclei (%)” value [12] was 62%, the “Population Hoechst High Intensity Objects (%)” value [12] was 4% and the “Population Mitotic Cells (%)” value [12] was 0%. The “Population Normal (%)” value [12] was 95%, the “Population Pyknosed Nuclei (%)” value [12] was 1% and the “Total Cell Count” value [12] was 118.
